Measured values taken from ChEMBL document CHEMBL4689842, “EUbOPEN Chemogenomics Library wave 1” (2021).

Tested on: Fibroblast
Experiment: Multiplex assay against human fibroblast
Assay type: toxicity, cell-based
Outline: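 At seeding, live cells were stained with Hoechst33342, BioTracker Green Microtubule Cytoskeleton Dye, MitoTracker Red and Annexin V Alexa Fluor 680. After compound addition they were imaged on a CQ1 microscope at 37°C and 5% CO2, and CellPathfinder machine-learning gating sorted them into Hoechst high-intensity objects or normal cells, with normal cells further split into healthy, pyknosed or fragmented nuclei and pyknosed cells into mitotic or apoptotic. Tubulin, mitochondrial-mass and membrane-permeability phenotypes are given as per cents of cells with healthy nuclei.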

[1] = 12 h, 1 µM, compound concentration 1 uM, replicate 1
[2] = 12 h, 1 µM, compound concentration 1 uM, replicate 2
[3] = 12 h, 10 µM, compound concentration 10 uM, replicate 1
[4] = 12 h, 10 µM, compound concentration 10 uM, replicate 2
[5] = 24 h, 1 µM, compound concentration 1 uM, replicate 1
[6] = 24 h, 1 µM, compound concentration 1 uM, replicate 2
[7] = 24 h, 10 µM, compound concentration 10 uM, replicate 1
[8] = 24 h, 10 µM, compound concentration 10 uM, replicate 2
[9] = 48 h, 1 µM, compound concentration 1 uM, replicate 1
[10] = 48 h, 1 µM, compound concentration 1 uM, replicate 2
[11] = 48 h, 10 µM, compound concentration 10 uM, replicate 1
[12] = 48 h, 10 µM, compound concentration 10 uM, replicate 2

O=c1cc(N2CCOCC2)oc2c(-c3cccc4c3sc3ccccc34)cccc12
Population Apoptotic (%) [1]: 65% | Population Fragmented Nuclei (%) [1]: 23% | Population Healthy Nuclei (%) [1]: 44% | Population Hoechst High Intensity Objects (%) [1]: 13% | Population Membrane Permeable-Phenotype (%) [1]: 32% | Population Mitochondria Different-Phenotype (%) [1]: 5% | Population Mitotic Cells (%) [1]: 34% | Population Normal (%) [1]: 86% | Population Pyknosed Nuclei (%) [1]: 32% | Population Tubulin-Different-Phenotype (%) [1]: 36% | Total Cell Count [1]: 136 | Population Apoptotic (%) [2]: 100% | Population Fragmented Nuclei (%) [2]: 15% | Population Healthy Nuclei (%) [2]: 77% | Population Hoechst High Intensity Objects (%) [2]: 10% | Population Membrane Permeable-Phenotype (%) [2]: 2% | Population Mitochondria Different-Phenotype (%) [2]: 6% | Population Mitotic Cells (%) [2]: 0% | Population Normal (%) [2]: 90% | Population Pyknosed Nuclei (%) [2]: 6% | Population Tubulin-Different-Phenotype (%) [2]: 14% | Total Cell Count [2]: 79 | Population Apoptotic (%) [3]: 61% | Population Fragmented Nuclei (%) [3]: 35% | Population Healthy Nuclei (%) [3]: 28% | Population Hoechst High Intensity Objects (%) [3]: 13% | Population Membrane Permeable-Phenotype (%) [3]: 30% | Population Mitochondria Different-Phenotype (%) [3]: 28% | Population Mitotic Cells (%) [3]: 38% | Population Normal (%) [3]: 86% | Population Pyknosed Nuclei (%) [3]: 36% | Population Tubulin-Different-Phenotype (%) [3]: 95% | Total Cell Count [3]: 171 | Population Apoptotic (%) [4]: 31% | Population Fragmented Nuclei (%) [4]: 19% | Population Healthy Nuclei (%) [4]: 45% | Population Hoechst High Intensity Objects (%) [4]: 16% | Population Membrane Permeable-Phenotype (%) [4]: 23% | Population Mitochondria Different-Phenotype (%) [4]: 90% | Population Mitotic Cells (%) [4]: 68% | Population Normal (%) [4]: 83% | Population Pyknosed Nuclei (%) [4]: 34% | Total Cell Count [4]: 70 | Population Apoptotic (%) [5]: 57% | Population Fragmented Nuclei (%) [5]: 19% | Population Healthy Nuclei (%) [5]: 60% | Population Hoechst High Intensity Objects (%) [5]: 9% | Population Membrane Permeable-Phenotype (%) [5]: 31% | Population Mitochondria Different-Phenotype (%) [5]: 2% | Population Mitotic Cells (%) [5]: 42% | Population Normal (%) [5]: 90% | Population Pyknosed Nuclei (%) [5]: 20% | Population Tubulin-Different-Phenotype (%) [5]: 39% | Total Cell Count [5]: 151 | Population Apoptotic (%) [6]: 60% | Population Fragmented Nuclei (%) [6]: 11% | Population Healthy Nuclei (%) [6]: 82% | Population Hoechst High Intensity Objects (%) [6]: 6% | Population Membrane Permeable-Phenotype (%) [6]: 9% | Population Mitochondria Different-Phenotype (%) [6]: 9% | Population Mitotic Cells (%) [6]: 40% | Population Normal (%) [6]: 93% | Population Pyknosed Nuclei (%) [6]: 6% | Population Tubulin-Different-Phenotype (%) [6]: 15% | Total Cell Count [6]: 86 | Population Apoptotic (%) [7]: 77% | Population Fragmented Nuclei (%) [7]: 28% | Population Healthy Nuclei (%) [7]: 45% | Population Hoechst High Intensity Objects (%) [7]: 14% | Population Membrane Permeable-Phenotype (%) [7]: 19% | Population Mitochondria Different-Phenotype (%) [7]: 40% | Population Mitotic Cells (%) [7]: 22% | Population Normal (%) [7]: 85% | Population Pyknosed Nuclei (%) [7]: 26% | Population Tubulin-Different-Phenotype (%) [7]: 95% | Total Cell Count [7]: 160 | Population Apoptotic (%) [8]: 66% | Population Fragmented Nuclei (%) [8]: 14% | Population Healthy Nuclei (%) [8]: 21% | Population Hoechst High Intensity Objects (%) [8]: 6% | Population Membrane Permeable-Phenotype (%) [8]: 50% | Population Mitochondria Different-Phenotype (%) [8]: 70% | Population Mitotic Cells (%) [8]: 33% | Population Normal (%) [8]: 94% | Population Pyknosed Nuclei (%) [8]: 63% | Population Tubulin-Different-Phenotype (%) [8]: 70% | Total Cell Count [8]: 86 | Population Apoptotic (%) [9]: 60% | Population Fragmented Nuclei (%) [9]: 33% | Population Healthy Nuclei (%) [9]: 56% | Population Hoechst High Intensity Objects (%) [9]: 11% | Population Membrane Permeable-Phenotype (%) [9]: 21% | Population Mitochondria Different-Phenotype (%) [9]: 7% | Population Mitotic Cells (%) [9]: 40% | Population Normal (%) [9]: 88% | Population Pyknosed Nuclei (%) [9]: 10% | Population Tubulin-Different-Phenotype (%) [9]: 27% | Total Cell Count [9]: 167 | Population Apoptotic (%) [10]: 50% | Population Fragmented Nuclei (%) [10]: 18% | Population Healthy Nuclei (%) [10]: 76% | Population Hoechst High Intensity Objects (%) [10]: 6% | Population Membrane Permeable-Phenotype (%) [10]: 17% | Population Mitochondria Different-Phenotype (%) [10]: 2% | Population Mitotic Cells (%) [10]: 50% | Population Normal (%) [10]: 93% | Population Pyknosed Nuclei (%) [10]: 4% | Population Tubulin-Different-Phenotype (%) [10]: 24% | Total Cell Count [10]: 97 | Population Apoptotic (%) [11]: 68% | Population Fragmented Nuclei (%) [11]: 51% | Population Healthy Nuclei (%) [11]: 23% | Population Hoechst High Intensity Objects (%) [11]: 12% | Population Membrane Permeable-Phenotype (%) [11]: 17% | Population Mitochondria Different-Phenotype (%) [11]: 37% | Population Mitotic Cells (%) [11]: 31% | Population Normal (%) [11]: 87% | Population Pyknosed Nuclei (%) [11]: 25% | Population Tubulin-Different-Phenotype (%) [11]: 80% | Total Cell Count [11]: 173 | Population Apoptotic (%) [12]: 64% | Population Fragmented Nuclei (%) [12]: 27% | Population Healthy Nuclei (%) [12]: 55% | Population Hoechst High Intensity Objects (%) [12]: 10% | Population Membrane Permeable-Phenotype (%) [12]: 6% | Population Mitochondria Different-Phenotype (%) [12]: 48% | Population Mitotic Cells (%) [12]: 35% | Population Normal (%) [12]: 90% | Population Pyknosed Nuclei (%) [12]: 17% | Population Tubulin-Different-Phenotype (%) [12]: 88% | Total Cell Count [12]: 90
